Experimental data reported in ChEMBL document CHEMBL1131478 (J Med Chem, 1998).

Columns and labels:
[1] = target: T1, Neprilysin (Rattus norvegicus, UniProt P07861); assay: Inhibitory activity against neutral endopeptidase (NEP)
T1 sequence (P07861 whole entry): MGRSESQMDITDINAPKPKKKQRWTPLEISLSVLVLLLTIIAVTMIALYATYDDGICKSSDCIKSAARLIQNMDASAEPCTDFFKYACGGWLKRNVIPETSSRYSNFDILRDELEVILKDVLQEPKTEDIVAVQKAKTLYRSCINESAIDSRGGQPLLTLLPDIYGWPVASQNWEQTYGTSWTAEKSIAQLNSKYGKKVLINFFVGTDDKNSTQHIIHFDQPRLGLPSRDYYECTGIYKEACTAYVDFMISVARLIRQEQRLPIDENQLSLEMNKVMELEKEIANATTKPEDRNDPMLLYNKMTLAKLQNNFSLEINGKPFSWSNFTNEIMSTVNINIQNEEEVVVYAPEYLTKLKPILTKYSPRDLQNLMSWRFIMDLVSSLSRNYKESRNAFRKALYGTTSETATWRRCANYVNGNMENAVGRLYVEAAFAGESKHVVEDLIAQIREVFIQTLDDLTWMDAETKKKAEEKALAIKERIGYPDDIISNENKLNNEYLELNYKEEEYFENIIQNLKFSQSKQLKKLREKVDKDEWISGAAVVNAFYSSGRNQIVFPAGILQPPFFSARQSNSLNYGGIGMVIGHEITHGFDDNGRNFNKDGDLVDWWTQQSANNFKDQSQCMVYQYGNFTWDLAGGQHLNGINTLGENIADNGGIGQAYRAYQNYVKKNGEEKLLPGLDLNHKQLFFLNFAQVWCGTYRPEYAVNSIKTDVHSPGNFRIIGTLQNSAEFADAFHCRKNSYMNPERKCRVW

[2] = target: T2, Interstitial collagenase (Homo sapiens, UniProt P03956); assay: Inhibitory activity against Matrix metalloprotease-1
T2 sequence (P03956 whole entry): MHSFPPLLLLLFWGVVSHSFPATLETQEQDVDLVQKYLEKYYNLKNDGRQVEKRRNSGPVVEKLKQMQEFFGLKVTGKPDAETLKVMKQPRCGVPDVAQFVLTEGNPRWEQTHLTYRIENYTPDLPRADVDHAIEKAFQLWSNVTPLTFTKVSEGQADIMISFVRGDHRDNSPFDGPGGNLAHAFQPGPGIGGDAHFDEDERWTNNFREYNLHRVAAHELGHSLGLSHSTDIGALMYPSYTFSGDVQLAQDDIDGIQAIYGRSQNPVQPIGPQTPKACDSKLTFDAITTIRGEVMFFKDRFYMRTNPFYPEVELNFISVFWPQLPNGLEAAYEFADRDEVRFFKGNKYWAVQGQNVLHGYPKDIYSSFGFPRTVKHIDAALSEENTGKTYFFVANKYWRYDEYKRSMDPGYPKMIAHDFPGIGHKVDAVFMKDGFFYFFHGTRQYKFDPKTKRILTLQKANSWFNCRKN
Method in brief: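 Commercial enzyme diluted in Tris/CaCl2/NaCl/Brij-35 buffer. Enzyme (about 0.2 unit/mL) and DMSO inhibitor were preincubated 30 min at room temperature with ABD-F (added as 2 mM) in 25 mM HEPES-NaOH/5 mM CaCl2, pH 7.0. Thiopeptide substrate Ac-Pro-Leu-Gly-SCH(CH2CH(CH3)2)CO-Leu-Gly-OEt (1.25 mM stock) was then added for 3 h at 37 °C. Reaction quenched with 3% acetic acid. Fluorescence read at ex 360/em 530 nm.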

[3] = Maximum plasma concentration (Cmax) after p.o. administration of 200 mg/kg in mice; type: ADME, organism-based; set-up: dose 200 mg/kg, route oral; conditions: mouse, po
Method in brief: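 Single 200 mg/kg oral dose in mice, given in 0.5% methyl cellulose. Blood drawn at various time points. Plasma drug extracted with CH3CN and quantified by reverse-phase C18 HPLC using a CH3CN gradient with 0.1% TFA. Peak plasma level taken as Cmax.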

[4] = target: T3, Matrilysin (Homo sapiens, UniProt P09237); assay: Inhibitory activity against Matrix metalloprotease-7
T3 sequence (P09237 whole entry): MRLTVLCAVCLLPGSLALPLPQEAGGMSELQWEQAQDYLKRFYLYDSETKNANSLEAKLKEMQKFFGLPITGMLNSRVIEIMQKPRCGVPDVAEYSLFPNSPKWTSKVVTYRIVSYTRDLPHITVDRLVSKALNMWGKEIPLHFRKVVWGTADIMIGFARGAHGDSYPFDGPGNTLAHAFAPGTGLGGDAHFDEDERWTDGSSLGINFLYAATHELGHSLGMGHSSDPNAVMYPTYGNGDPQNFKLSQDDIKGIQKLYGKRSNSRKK

[5] = target: Stromelysin-1 (Homo sapiens, UniProt P08254); assay: Inhibitory activity against Matrix metalloprotease-3
Method in brief: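 Enzyme and DMSO inhibitor were preincubated 30 min at room temperature in 50 mM Tris-Cl/10 mM CaCl2/0.2 M NaCl/0.02% NaN3/0.05% Brij-35, pH 7.5. Substrate MOAc-Arg-Pro-Lys-Pro-Val-Glu-Nva-Trp-Arg-Lys(Dnp)NH2 (added as 25 μM solution) then reacted 90 min.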

[6] = target: Angiotensin-converting enzyme (Homo sapiens, UniProt P12821); assay: Inhibitory activity against Angiotensin I converting enzyme
[7] = target: T4, Endothelin-converting enzyme 1 (Homo sapiens, UniProt P42892); assay: Inhibitory activity against endothelin converting enzyme (ECE)
T4 sequence (P42892 whole entry): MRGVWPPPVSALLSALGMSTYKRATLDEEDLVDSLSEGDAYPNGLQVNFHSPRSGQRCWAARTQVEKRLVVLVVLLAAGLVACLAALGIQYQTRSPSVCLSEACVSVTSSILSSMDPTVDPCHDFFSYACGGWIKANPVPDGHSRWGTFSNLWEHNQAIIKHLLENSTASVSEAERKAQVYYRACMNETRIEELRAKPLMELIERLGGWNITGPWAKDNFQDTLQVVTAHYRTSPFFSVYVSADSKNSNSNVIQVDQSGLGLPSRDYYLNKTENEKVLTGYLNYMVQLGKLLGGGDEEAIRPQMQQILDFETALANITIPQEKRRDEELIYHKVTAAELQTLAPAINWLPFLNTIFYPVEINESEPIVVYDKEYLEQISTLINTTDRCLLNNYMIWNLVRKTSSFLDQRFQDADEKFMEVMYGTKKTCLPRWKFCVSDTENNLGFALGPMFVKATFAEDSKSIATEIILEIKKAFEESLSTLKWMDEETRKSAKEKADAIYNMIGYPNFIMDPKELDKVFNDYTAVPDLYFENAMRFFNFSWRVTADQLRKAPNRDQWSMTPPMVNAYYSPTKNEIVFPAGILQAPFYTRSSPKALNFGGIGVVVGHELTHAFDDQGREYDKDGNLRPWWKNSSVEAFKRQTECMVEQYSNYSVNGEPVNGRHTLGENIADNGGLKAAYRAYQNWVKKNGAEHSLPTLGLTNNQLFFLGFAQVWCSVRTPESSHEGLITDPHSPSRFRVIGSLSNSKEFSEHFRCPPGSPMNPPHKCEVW

[8] = target: 72 kDa type IV collagenase (Homo sapiens, UniProt P08253); assay: Inhibitory activity against human gelatinase A (matrix metalloprotease-2 MMP2)
[9] = target: T4, Endothelin-converting enzyme 1; assay: Inhibitory activity against Endothelin-converting enzyme (ECE)
[10] = target: Matrix metalloproteinase-9 (Homo sapiens, UniProt P14780); assay: Inhibitory activity against human gelatinase B (Matrix metalloprotease-9)
Chain of Matrix metalloproteinase-9 (P14780 whole entry): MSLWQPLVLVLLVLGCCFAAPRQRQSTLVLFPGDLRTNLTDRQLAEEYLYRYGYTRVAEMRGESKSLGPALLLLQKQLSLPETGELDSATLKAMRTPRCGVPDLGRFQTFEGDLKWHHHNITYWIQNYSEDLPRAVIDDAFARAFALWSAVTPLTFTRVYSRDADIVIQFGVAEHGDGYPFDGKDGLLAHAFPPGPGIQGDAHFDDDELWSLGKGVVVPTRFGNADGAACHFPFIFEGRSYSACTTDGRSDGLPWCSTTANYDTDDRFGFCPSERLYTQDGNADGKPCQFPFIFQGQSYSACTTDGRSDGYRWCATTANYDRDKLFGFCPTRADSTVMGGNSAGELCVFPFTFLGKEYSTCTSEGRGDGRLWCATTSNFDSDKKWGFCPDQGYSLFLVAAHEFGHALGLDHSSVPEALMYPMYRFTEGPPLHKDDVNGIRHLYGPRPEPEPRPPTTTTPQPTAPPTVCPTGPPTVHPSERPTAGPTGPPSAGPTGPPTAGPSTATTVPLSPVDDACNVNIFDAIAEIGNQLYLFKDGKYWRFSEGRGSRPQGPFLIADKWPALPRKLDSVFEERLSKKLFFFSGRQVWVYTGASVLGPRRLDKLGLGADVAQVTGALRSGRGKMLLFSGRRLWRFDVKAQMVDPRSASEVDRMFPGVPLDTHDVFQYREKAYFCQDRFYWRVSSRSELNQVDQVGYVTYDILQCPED

Chain of 72 kDa type IV collagenase (P08253 whole entry): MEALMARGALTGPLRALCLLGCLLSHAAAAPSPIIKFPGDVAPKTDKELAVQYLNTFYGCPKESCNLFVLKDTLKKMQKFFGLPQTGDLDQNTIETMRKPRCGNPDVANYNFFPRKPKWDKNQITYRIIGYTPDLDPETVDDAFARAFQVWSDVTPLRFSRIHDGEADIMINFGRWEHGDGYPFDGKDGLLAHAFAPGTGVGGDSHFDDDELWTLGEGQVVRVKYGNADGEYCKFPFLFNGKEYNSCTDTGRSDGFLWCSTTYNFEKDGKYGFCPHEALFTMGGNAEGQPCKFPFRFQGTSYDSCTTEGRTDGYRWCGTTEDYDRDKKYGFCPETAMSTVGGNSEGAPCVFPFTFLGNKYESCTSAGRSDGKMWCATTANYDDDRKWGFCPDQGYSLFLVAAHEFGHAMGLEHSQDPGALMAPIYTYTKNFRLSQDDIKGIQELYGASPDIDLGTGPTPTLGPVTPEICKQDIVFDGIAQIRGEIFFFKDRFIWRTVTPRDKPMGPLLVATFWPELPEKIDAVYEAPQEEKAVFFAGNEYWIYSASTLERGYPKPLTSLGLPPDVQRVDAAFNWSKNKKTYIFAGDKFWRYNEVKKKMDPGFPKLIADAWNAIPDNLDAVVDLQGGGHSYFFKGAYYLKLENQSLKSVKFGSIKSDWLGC
Chain of Angiotensin-converting enzyme (P12821 whole entry): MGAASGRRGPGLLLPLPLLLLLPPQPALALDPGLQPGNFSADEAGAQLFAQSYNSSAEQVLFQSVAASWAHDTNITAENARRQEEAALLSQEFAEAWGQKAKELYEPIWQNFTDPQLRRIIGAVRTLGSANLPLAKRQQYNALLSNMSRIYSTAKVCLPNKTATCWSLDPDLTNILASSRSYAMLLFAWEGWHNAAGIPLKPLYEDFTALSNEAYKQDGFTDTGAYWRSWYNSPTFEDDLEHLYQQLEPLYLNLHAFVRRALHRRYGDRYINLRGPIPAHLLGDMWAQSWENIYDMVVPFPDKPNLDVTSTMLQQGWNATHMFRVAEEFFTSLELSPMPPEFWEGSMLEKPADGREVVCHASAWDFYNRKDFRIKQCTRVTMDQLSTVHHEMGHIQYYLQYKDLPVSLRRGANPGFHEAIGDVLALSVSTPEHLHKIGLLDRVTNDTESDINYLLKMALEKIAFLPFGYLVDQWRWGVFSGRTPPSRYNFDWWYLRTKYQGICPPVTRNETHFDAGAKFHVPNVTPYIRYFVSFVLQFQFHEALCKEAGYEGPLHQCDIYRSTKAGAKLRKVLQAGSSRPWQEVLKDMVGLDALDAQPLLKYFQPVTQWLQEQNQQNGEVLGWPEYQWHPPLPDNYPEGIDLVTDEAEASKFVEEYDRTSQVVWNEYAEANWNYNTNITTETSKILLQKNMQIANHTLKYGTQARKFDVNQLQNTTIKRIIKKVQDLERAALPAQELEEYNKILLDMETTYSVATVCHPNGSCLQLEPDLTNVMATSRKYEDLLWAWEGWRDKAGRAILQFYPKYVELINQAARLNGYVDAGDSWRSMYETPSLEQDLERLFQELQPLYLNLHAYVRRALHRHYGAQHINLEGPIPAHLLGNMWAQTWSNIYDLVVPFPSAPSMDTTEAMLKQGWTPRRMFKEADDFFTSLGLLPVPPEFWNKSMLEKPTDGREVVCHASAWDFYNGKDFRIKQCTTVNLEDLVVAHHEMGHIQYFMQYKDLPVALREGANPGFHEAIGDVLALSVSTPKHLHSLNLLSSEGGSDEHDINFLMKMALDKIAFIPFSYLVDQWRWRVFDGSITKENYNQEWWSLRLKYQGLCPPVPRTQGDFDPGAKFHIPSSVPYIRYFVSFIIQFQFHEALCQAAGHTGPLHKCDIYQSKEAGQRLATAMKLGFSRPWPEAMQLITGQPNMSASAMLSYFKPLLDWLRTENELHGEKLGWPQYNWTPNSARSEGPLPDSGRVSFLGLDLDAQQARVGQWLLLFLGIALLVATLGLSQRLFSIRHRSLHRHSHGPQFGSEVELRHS
Chain of Stromelysin-1 (P08254 whole entry): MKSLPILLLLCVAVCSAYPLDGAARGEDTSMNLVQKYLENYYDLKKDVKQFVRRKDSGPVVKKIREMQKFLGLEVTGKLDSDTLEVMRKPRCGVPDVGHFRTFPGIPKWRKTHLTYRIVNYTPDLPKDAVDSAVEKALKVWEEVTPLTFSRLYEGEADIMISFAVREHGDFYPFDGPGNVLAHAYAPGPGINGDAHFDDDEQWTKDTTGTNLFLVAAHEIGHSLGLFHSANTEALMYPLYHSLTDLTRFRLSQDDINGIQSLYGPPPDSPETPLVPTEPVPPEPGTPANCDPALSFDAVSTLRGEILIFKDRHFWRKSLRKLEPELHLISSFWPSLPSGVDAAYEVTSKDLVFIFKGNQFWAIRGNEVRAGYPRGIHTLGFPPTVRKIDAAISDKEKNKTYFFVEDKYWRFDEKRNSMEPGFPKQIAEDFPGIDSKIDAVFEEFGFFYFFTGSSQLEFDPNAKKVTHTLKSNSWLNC

| SMILES | IC50 [1] | IC50 [2] | Cmax [3] | IC50 [4] | IC50 [5] | IC50 [6] | IC50 [7] | IC50 [8] | IC50 [9] | IC50 [10] |
| --- | --- | --- | --- | --- | --- | --- | --- | --- | --- | --- |
| O=C(Nc1ccc(S(=O)(=O)N[C@H](Cc2c[nH]c3ccccc23)C(=O)O)cc1)c1ccc(Br)cc1 | > 1000 nM | > 1000 nM | 0.2 µM | > 1000 nM | > 1000 nM | > 1000 nM | > 1000 nM | 2.6 nM | – | – |
| O=C(O)[C@@H](Cc1c[nH]c2ccccc12)NS(=O)(=O)c1ccc(-c2nnn(-c3ccccc3)n2)cc1 | > 1000 nM | > 1000 nM | – | > 1000 nM | > 1000 nM | > 1000 nM | – | 19 nM | > 1000 nM | 32 nM |
| Cc1ccc(C#Cc2ccc(S(=O)(=O)N[C@H](Cc3c[nH]c4ccccc34)C(=O)O)s2)cc1 [S-3304] | > 1000 nM | > 1000 nM | 204 µM | > 1000 nM | > 1000 nM | > 1000 nM | > 1000 nM | – | – | 23 nM |

Next, values leading:

| IC50 [1] | IC50 [2] | Cmax [3] | IC50 [4] | IC50 [5] | IC50 [6] | IC50 [7] | IC50 [8] | IC50 [9] | IC50 [10] | SMILES |
| --- | --- | --- | --- | --- | --- | --- | --- | --- | --- | --- |
| > 1000 nM | > 1000 nM | 47.7 µM | > 1000 nM | > 1000 nM | > 1000 nM | > 1000 nM | 13 nM | – | – | CSc1ccc(-n2nnc(-c3ccc(S(=O)(=O)N[C@@H](C(=O)O)C(C)C)cc3)n2)cc1 |
| > 1000 nM | > 1000 nM | 252 µM | > 1000 nM | > 1000 nM | > 1000 nM | – | 10 nM | > 1000 nM | 61 nM | Cc1ccc(-c2ccc(S(=O)(=O)N[C@H](Cc3c[nH]c4ccccc34)C(=O)O)s2)cc1 |
| > 1000 nM | > 1000 nM | 189 µM | > 1000 nM | > 1000 nM | > 1000 nM | > 1000 nM | 23 nM | – | 40 nM | CSc1ccc(-c2ccc(S(=O)(=O)N[C@@H](C(=O)O)C(C)C)cc2)cc1 |
